Assay results collected from several papers.
Each line is one published result; the experiments were not run side by side.
EGFR del752-759: Epidermal growth factor receptor (EGFR, Homo sapiens, UniProt P00533, del752-759)
EGFR L858R/T790M: Epidermal growth factor receptor (EGFR, Homo sapiens, UniProt P00533, L858R/T790M)
EGFR L858R: Epidermal growth factor receptor (EGFR, Homo sapiens, UniProt P00533, L858R)
EGFR G719C: Epidermal growth factor receptor (EGFR, Homo sapiens, UniProt P00533, G719C)
EGFR: Epidermal growth factor receptor (EGFR, Homo sapiens, UniProt P00533)
EGFR del746-750: Epidermal growth factor receptor (EGFR, Homo sapiens, UniProt P00533, del746-750)
EGFR T790M: Epidermal growth factor receptor (EGFR, Homo sapiens, UniProt P00533, T790M)
EGFR G719S: Epidermal growth factor receptor (EGFR, Homo sapiens, UniProt P00533, G719S)

Cc1cnc(Nc2ccc(C(=O)N3CCC(N4CCCC4)CC3)cc2)nc1-c1cc2ccccc2s1
remaining binding (EGFR del752-759; binding, competition with immobilised ligand; 1 µM): 84%

CN(CCCC(F)(F)F)c1nccc(-c2cnn3ncccc23)n1
remaining binding (EGFR del752-759; binding; 1 µM): 85%

NS(=O)(=O)c1cc(NC(=O)Cc2ccccc2)ccc1Oc1cccc(Cl)c1
remaining binding (EGFR L858R/T790M; cell-free assay, competition with immobilised ligand; 1 µM): 75%

COc1ncc2cc3ccccc3nc2c1C#N
remaining binding (EGFR L858R; cell-free assay, competition with immobilised ligand; 5 µM): 99%

O=C(c1ccc(Nc2ncc(Cl)c(-c3ccc(Cl)s3)n2)cc1)N1CCC(N2CCCC2)CC1
remaining binding (EGFR G719C; binding, competition with immobilised ligand; 1 µM): 100%

CCN1CCN(Cc2ccc(C(=O)Nc3ccc(C)c(Oc4ccc5c(c4)CC(=O)N5)c3)cc2C(F)(F)F)CC1
remaining binding (Epidermal growth factor receptor (EGFR, Homo sapiens, UniProt P00533, del747-752/P753S); binding, competition with immobilised ligand; 1 µM): 100%

C[C@@H]1CCN(c2nccc(-c3cnn4ncccc34)n2)C1
remaining binding (EGFR; binding; 1 µM): 100%

O=C(c1ccc(Nc2ncc(Cl)c(-c3cc4ccccc4s3)n2)cc1)N1CCC(N2CCCC2)CC1
remaining binding (EGFR del746-750; binding, competition with immobilised ligand; 1 µM): 79%

c1cncc(-c2cccc(Nc3nccc(NC4CCCCC4)n3)c2)c1
remaining binding (EGFR L858R/T790M; binding, competition with immobilised ligand; 10 µM): 29%

O=C(NCCCN1CCOCC1)c1ccc(Nc2nccc(-c3cc4ccccc4s3)n2)cc1
remaining binding (EGFR del746-750; binding, competition with immobilised ligand; 1 µM): 100%

O=C(NCC1CCOCC1)c1n[nH]cc1NC(=O)c1c(F)cccc1F
remaining binding (EGFR T790M; binding, competition with immobilised ligand; 1 µM): 93%

Cc1nc(N2CC[C@@H](O)C2)ncc1-c1cc(C(F)(F)F)cc2[nH]ncc12
remaining binding (EGFR del752-759; cell-free assay, competition with immobilised ligand; 1 µM): 99%

COc1cnc(Nc2cccc(S(N)(=O)=O)c2)nc1N1CCN(c2ccccc2)CC1
remaining binding (EGFR; binding, competition with immobilised ligand; 1 µM): 100%

CNCc1ccccc1-c1csc([C@@H](C)Nc2nc(C)nc3cc(OC)c(OC)cc23)c1
remaining binding (EGFR del752-759; cell-free assay, competition with immobilised ligand; 1 µM): 63%

CN(c1nccc(-c2cnn3ncccc23)n1)C1CC1
remaining binding (EGFR T790M; binding; 1 µM): 100%

Nc1ncc2c(n1)-c1c([nH]c3ccc(C#CC4CC4)cc13)CCCC2
remaining binding (EGFR L858R; binding, competition with immobilised ligand; 1 µM): 100%

CN(C)c1ncc(F)c(-c2cnn3ncccc23)n1
remaining binding (EGFR G719C; binding; 1 µM): 86%

C[C@@H]1CN(c2cc(-c3n[nH]c4ccc(OC5(C)CC5)cc34)ncn2)C[C@H](C)O1
remaining binding (EGFR G719S; cell-free assay, competition with immobilised ligand; 0.1 µM): 59%

O=C(Nc1c[nH]nc1C(=O)NC1CCNCC1)c1cc(F)cc(F)c1
remaining binding (EGFR L858R/T790M; binding, competition with immobilised ligand; 1 µM): 100%

O=C(c1ccc(Nc2nccc(-c3cc4ccccc4s3)n2)cc1)N1CCC(N2CCCC2)CC1
remaining binding (EGFR; binding, competition with immobilised ligand; 1 µM): 97%

CN1CCN(c2ccc(Nc3nccc(-c4ccccc4)n3)cc2C(F)(F)F)CC1
remaining binding (EGFR T790M; binding; 10 µM): 77%

O=C(NCCCN1CCOCC1)c1ccc(Nc2ncc(Cl)c(-c3ccc(Cl)s3)n2)cc1
remaining binding (EGFR; binding, competition with immobilised ligand; 1 µM): 89%

COc1ccnn2ncc(-c3ccnc(N(C)C)n3)c12
remaining binding (EGFR del746-750; binding; 1 µM): 97%

FC(F)(F)c1ccc2c(c1)nc(-c1cccnc1)n2C1CC1
remaining binding (EGFR G719S; cell-free assay, competition with immobilised ligand; 1 µM): 93%

Cc1cnn2ncc(-c3ccnc(N(C)C)n3)c2c1
remaining binding (EGFR; binding; 1 µM): 75%

O=C(NC[C@@H]1[C@H]2CN(C(=O)OCc3cc(C(F)(F)F)cc(C(F)(F)F)c3)C[C@@H]12)c1ccc2[nH]nnc2c1
remaining binding (EGFR L858R; cell-free assay, competition with immobilised ligand; 1 µM): 100%

CNC(=O)[C@@H]1CC[C@@H](n2c(-c3ccc4cnccc4c3)nc3ccc(C(=O)NCc4cccc(C(N)=O)c4)cc32)C1
remaining binding (EGFR del746-750; binding, competition with immobilised ligand; 1 µM): 90%

CSc1cccnc1N1CCN(Cc2nc3ccccc3[nH]2)CC1
remaining binding (EGFR T790M; cell-free assay, competition with immobilised ligand; 1 µM): 85%

c1cnn2ncc(-c3ccnc(N4CCC45COC5)n3)c2c1
remaining binding (EGFR L858R/T790M; binding; 1 µM): 65%

O=C(O)[C@H]1[C@H](Cn2nnc3ccccc3c2=O)CC[C@@H]1C(=O)c1ccc(OCCC2CCOCC2)cc1
remaining binding (Epidermal growth factor receptor (EGFR, Homo sapiens, UniProt P00533, del747-750/T751S); cell-free assay, competition with immobilised ligand; 1 µM): 65%

COc1cnc(Nc2cccc(S(N)(=O)=O)c2)nc1N1CCN(c2ccccc2)C(=O)C1
remaining binding (EGFR L858R; binding, competition with immobilised ligand; 1 µM): 100%
